Test results reported in paper PMC5598257 (Toxicology Reports, 2015).

Key:
[1] = system: SH-SY-5Y (human neuroblastoma); assay: In vitro cytotoxicity assay; format: cell-based; settings: SH-SY-5Y cells, 72 h, MTT
Outline: (§1)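 Cells were grown in DMEM with 10% FBS and seeded at 1–2 × 10^4 per well, depending on the line. Test compound (free, or co-evaporated with DMPC 1:5 from chloroform) was added at once at 250, 50, 10, 2, 0.4 and 0.08 μM. Incubation ran 72 h at 37 °C, 5% CO2. Survival was read by MTT at OD 540 nm. Buffer-treated controls were on a separate plate. Triplicate runs; IC50 by curve fitting.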

[2] = system: C6 (rat glial tumor); assay: In vitro cytotoxicity assay; format: cell-based; settings: C6 cells, 72 h, MTT
Outline: as §1

[3] = system: MCF-7 (human breast adenocarcinoma, estrogen-positive); assay: In vitro cytotoxicity assay; format: cell-based; settings: MCF-7 cells, 72 h, MTT
Outline: as §1

[4] = system: MDA-MB-435s (human melanoma); assay: In vitro cytotoxicity assay; format: cell-based; settings: MDA-MB-435s cells, 72 h, MTT
Outline: as §1

[5] = aqueous solutions, base catalyzed hydrolysis to 5-fluorouracil; cited from earlier work
[6] = Stability; format: physicochemical; settings: for Rate constants, K (×10^4): hydrolysis in phosphate buffer (D2O), pseudo-first-order
Outline: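 DMPC was sonicated in D2O phosphate buffer (pH 5.0–8.0) at 30% power for 5 min, 10 s on/off. To 800 μl of buffer with or without vesicles (compound:DMPC 1:5), 15 μl of a 0.337 M CDCl3 stock of test compound was added. 1H NMR ran at 25 °C, 128 scans, 2 s relaxation delay, integrating the C6H signal. Single-point runs. Pseudo-first-order rate constants; inhibition ratio is K without/with DMPC.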

[7] = system: H9C2 (rat myocardium); assay: In vitro cytotoxicity assay; format: cell-based; settings: H9C2 normal cells, 72 h, MTT
Outline: as §1

Rate constants, K (×10^4) ([6]; pH 5.0, 25 °C)	Rate constants, K (×10^4) ([6]; pH 6.0, 25 °C)	Rate constants, K (×10^4) ([6]; pH 7.0, 25 °C)	Rate constants, K (×10^4) ([6]; pH 8.0, 25 °C)	Inhibition ratio, K1/K3 ([6]; pH 8.0, K of 1 alone over K of 1 with DMPC (3))	Time practically kept unharmed ([6]; phosphate buffer pH 5, without DMPC)	Time degradation completely prevented ([6]; with 2 (DMPC, 1:5), phosphate buffer, at decreasing pH) [days]	SMILES	IC50, concentration providing 50% cell killing effect [1]	IC50, concentration providing 50% cell killing effect [2]	IC50, concentration providing 50% cell killing effect [3]	IC50, concentration providing 50% cell killing effect [4]	pH of highest stability [5]	IC50, concentration providing 50% cell killing effect [7]
–	–	–	–	–	–	–	CCCCCCCCCCCCCC(=O)OC[C@H](COP(=O)([O-])OCC[N+](C)(C)C)OC(=O)CCCCCCCCCCCCC [compound 2, 1,2-dimyristoyl-sn-glycero-3-phosphocholine]	no cytotoxic effect	no cytotoxic effect	–	–	–	–
0 ×10^4	0.17 ×10^4	0.54 ×10^4	0.70 ×10^4	over 7	more than 14 h	≥ 2	CCCCCCNC(=O)n1cc(F)c(=O)[nH]c1=O [compound 1, 1-hexylcarbamoyl-5-fluorouracil]	–	–	no activity in vitro	no activity in vitro	~4	not cardiotoxic
